Bioassay records from PubChem.
AI-2 QS mod: Vibrio harveyi AI-2 quorum sensing modulation. Vibrio harveyi JMH597 AI-2 luminescence/OD600 ratio, 9 h; active compounds read low; strain lacks LuxN and CqsS sensors; 0 = neutral-control median. activity change, % at 7.5 µM. actives 0.4% (n = 300,000); in the data active means activity change below about -75%, passing the limit was not always enough;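 further: luminescence divided by OD600 gain over 9 h not by final OD600 alone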
CAL PDZ FP-1: inhibitors of human CAL PDZ peptide binding; Q9HD26; purified CAL PDZ, TMR-peptide fluorescence polarization, 1 h; inhibition, % at 24.9 µM; actives 0.92% (n = 300,000);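 active means mean inhibition of at least 30% with at least half of replicates also reaching 30%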;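 further: 0% = DMSO neutral control and 100% = excess unlabeled competitor peptide PRC23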
Rce1 inhib: blocks yeast Ras-converting enzyme; Q03530; yeast membranes, quenched prenylated peptide cleavage fluorescence; calls only; actives 0.27% (n = 290,000); AID 2563;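 active means fall in fluorescence gain of 50% or more versus controls, with final raw signal at or below 3038400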;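 further: plate controls were neutral control wells for no effect and wells lacking membranes for full effect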
Target sequence (Q03530 whole entry, looked up): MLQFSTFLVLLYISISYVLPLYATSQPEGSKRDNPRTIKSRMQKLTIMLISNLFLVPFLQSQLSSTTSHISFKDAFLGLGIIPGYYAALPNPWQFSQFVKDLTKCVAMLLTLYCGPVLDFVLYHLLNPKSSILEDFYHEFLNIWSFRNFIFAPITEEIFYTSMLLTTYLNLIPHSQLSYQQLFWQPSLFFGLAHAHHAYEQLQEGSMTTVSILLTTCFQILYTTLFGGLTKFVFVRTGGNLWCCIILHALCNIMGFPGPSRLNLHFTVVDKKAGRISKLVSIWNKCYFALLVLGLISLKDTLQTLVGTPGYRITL
CAL PDZ FP-2: inhibitors of human CAL PDZ peptide binding; Q9HD26; purified CAL PDZ, TMR-peptide fluorescence polarization, 1 h; inhibition, % at 20 µM; actives 0.02% (n = 330,000); AID 504414;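 active means highest replicate inhibition of at least 40%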;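 further: plate controls were DMSO neutral control wells for no effect and unlabeled competitor peptide control wells for full effect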
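Read-out basis: mP drop reported as inhibition | Assay system: Tagged CAL PDZ protein CerCALP, purified | Benchmarks: Unlabelled peptide for full inhibition, DMSO wells as neutral | Schedule: 1 h incubation at room temperature before polarization reading | Buffer or medium: Sodium phosphate/NaCl buffer pH 7.4 with TCEP, IgG, Thesit | Doses: Single point, 20 µM | Measured by: Fluorescence polarization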
ARNT TACC3 PPI: disrupts binding between human ARNT and TACC3 | Q9Y6A5 | AlphaScreen His-ARNT PAS-B/GST-TACC3 binding, luminescence; TACC3 fragment carries E629A point mutation | inhibition, % at 9.99 µM | actives 0.66% (n = 390,000);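 active means mean inhibition of replicates at least 50% and at least half of replicates each reaching 50%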;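 further: 0% = complete ARNT plus TACC3 wells and 100% = ARNT alone without TACC3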
ARNT Alpha ctr: interferes with AlphaScreen signal, flagging false ARNT-TACC3 hits; shares compounds with ARNT TACC3 PPI; His-ARNT PASB-GST AlphaScreen artifact counter-screen, luminescence; AC50, µM (top dose mostly 68 µM), without a hit: at the top dose activity change, negative = signal decrease; actives 50% (n = 1,200); AID 651705;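 active means every separate test run was called active for a drop in luminescence, with AC50 within twice the top valid dose, actives reach about 71 µM in these data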
Starred values were filed as active, the others as inactive; i = inactive; ? = inconclusive; / = not tested or not shown; + = active, no number; [ ] = dose if it differs, or a comment. Rows were chosen to be rich in hits. Some 1.7% of all compounds tested hit in one or more screens of this group.

SMILES	AI-2 QS mod	CAL PDZ FP-1	Rce1 inhib	CAL PDZ FP-2	ARNT TACC3 PPI	ARNT Alpha ctr
FC(F)(F)c1cccc(Cc2noc(CN3CCCC(OCc4ccccn4)C3)n2)c1 (centres undefined)	13	2	i	0	-16	/
CC(=O)Nc1ccc(NC(=O)Cn2c(=O)n(-c3ccccc3)c(=O)c3oc4ccccc4c32)cc1	30	-6	i	-2	-11	/
Cc1ccc(N=C(c2cccs2)N2CCOCC2)cc1	-2	-2	i	0	-15	/
Cc1nn(CC(=O)NC(C)c2ccccc2)c(=O)c2ccccc12 (centres undefined)	29	-3	i	0	-7	/
CCn1c(Cc2ccccc2)nnc1SCC(=O)Nc1ccc(N)cc1	26	-1	i	0	57*	-10%
COc1ccccc1C(CCNCc1ccc(N(C)C)cc1)c1ccc(OC(C)C)cc1 (centres undefined)	17	-13	i	/	+	7.7µM*
COc1ccc(OC)c(-n2nnnc2SCC(=O)Nc2ccccc2OC)c1	7	/	i	0	+	-15%
O=S(=O)(N[C@H]1CC[C@@H](CCn2cc(-c3ccccn3)nn2)O[C@@H]1CO)c1cccc(F)c1	/	/	/	/	68*	34µM*
C[C@H]1CN([C@@H](C)CO)C(=O)Cc2cc(NC(=O)Nc3cccc4ccccc34)ccc2O[C@H]1CN(C)CC1CCCCC1	/	/	/	/	52*	-31%[42 µM]
Cn1c(N)c(C(=O)c2cc(-c3ccccn3)nc3ccccc23)c(=O)[nH]c1=O	16	8	i	-4	29*	-15%
Cc1cccc(NC(=O)c2cc(-c3ccccc3)on2)n1	/	/	/	/	/	3%[38 µM]
O=C(Nc1ccc2ccccc2n1)c1cc(-c2ccccc2)on1	/	/	/	/	/	3%[38 µM]
COCc1c(C(=O)N/N=C/c2c[nH]c3ccccc23)nnn1-c1nonc1N	-7	0	i	-2	-9	/
COc1ccc(Cc2nnc(NN)[nH]c2=O)cc1OC	0	5	i	-1	+	27µM*
CCCN(C)C[C@@H]1Oc2cc(/C=C/c3ccccc3)ccc2S(=O)(=O)N([C@H](C)CO)C[C@@H]1C	/	/	/	/	10	/
N#C/C(=C(O)\C=C\c1ccccc1)c1nc2ccccc2[nH]1	33	-2	i	1	-1	/
CC1CCCC(C)N1C(=O)CSc1nc(N)cc(N)n1 (centres undefined)	0	/	i	0	3	/
Cc1c(CCC(=O)O)c(=O)oc2c(C)c3occ(-c4ccc(Br)cc4)c3cc12	52	-15	i	-8	56*	52µM*
CS(=O)(=O)Nc1ccc2c(c1)[C@@H]1C[C@H](CC(=O)NCc3ccccc3F)O[C@@H](CO)[C@@H]1O2	/	/	/	/	-6	/
COc1cc2c(C(=O)NC3CCCCCC3)cn(C)c(=O)c2cc1OC	18	-3	i	-1	-12	/
CCOc1ccc(-n2nc3ccc(N)cc3n2)cc1	0	0	i	0	-5	/
Cc1ccc(CCC(=O)Nc2ccc(S(N)(=O)=O)cc2)o1	23	-3	i	0	-2	/
O=S(=O)(N[C@H]1CC[C@H](CCn2cc(-c3ccccn3)nn2)O[C@H]1CO)c1cccc(F)c1	/	/	/	/	67*	43µM*
O=C(NCCNC(=O)Nc1ccc(Cl)cc1)Nc1ccc(Cl)cc1	/	0	/	0	-5	/
COc1ccccc1Oc1coc2c(CN3CCOCC3)c(O)ccc2c1=O	13	-12	i	/	-4	/
SMILES	AI-2 QS mod	CAL PDZ FP-1	Rce1 inhib	CAL PDZ FP-2	ARNT TACC3 PPI	ARNT Alpha ctr
O=C(COC(=O)c1ccc([N+](=O)[O-])o1)Nc1ccc(F)cc1	/	-2	/	1	+	-5%
O=C(CSc1n[nH]c(-c2ccccn2)n1)Nc1cccc(Cl)c1	?	-6	i	-1	56*	14µM*
CC(Nc1nc(-c2ccccn2)nnc1-c1ccccc1)c1ccccc1 (centres undefined)	/	/	/	/	/	2.3µM*
CCC(=O)NC(c1ccc(N(C)C)cc1)c1c(O)ccc2ccccc12 (centres undefined)	38	-3	i	0	38*	54µM*
CCSc1nnc(CCNS(=O)(=O)c2ccc(C(C)=O)cc2)n1C	9	-2	i	-2	-2	/
Cc1cc(C)nc(SCc2cn3c(C)cccc3n2)n1	16	/	i	/	/	/
Cc1cc(C)c(NC(=O)CSc2nnc(-c3ccccn3)n2N)c(Cl)c1	12	0	i	-5	54*	-21%
COc1ccccc1N1CCN(C(=O)CSc2nc(N)cc(=O)[nH]2)CC1	14	-3	i	/	1	/
Cn1c(O)c(N=NC(=N)N)c2ccccc21	8	1	i	-1	0	/
COc1cc(NS(=O)(=O)c2ccc(C)cc2)c2ncccc2c1	2	-2	i	0	6	/
CCCCNC(=O)c1cc(-c2ccccc2)on1	/	/	/	/	/	5%[38 µM]
Cn1nc(-c2ccccn2)nc2c(=O)n(C)c(=O)nc1-2	-92*	-2	i	0	67*	-1%
S=C(NCCc1ccccc1)N1CCN(Cc2ccc(Cl)c(Cl)c2)CC1	-7	11	i	-1	-21	/
O=C(O)CCc1ccc(-c2ccc(Br)cc2)n1-c1cccc(O)c1	2	-1	i	-3	-4	/
CCN(CC)S(=O)(=O)c1ccc(NN)nc1	30	0	/	-2	56*	45µM*
O=C(Cn1cnc2ccccc2c1=O)N/N=C/c1ccc(Br)cc1	-14	/	/	-2	12	/
Cc1ccc(NC(=O)CSc2ccc(-c3ccccn3)nn2)cc1F	13	-5	i	-3	50*	-20%
N/C(=N\NS(=O)(=O)c1cc(C(F)(F)F)cc(C(F)(F)F)c1)c1ccccn1	-25	-5	i	-1	57*	-5%
COc1ccc(N2C(=O)N3[C@H](c4cccc(C)c4)[C@@H]4C(=O)N(Cc5ccccc5)C(=O)[C@@H]4[C@]3(Cc3ccccc3)C2=O)cc1	17	/	i	/	/	/
CO/N=C/c1ccc(OC)c(Oc2nc(OC)cc(OC)n2)c1	24	-4	i	-4	-5	/
c1ccc(-c2nnc(-c3ccccn3)nc2N2CCC(C3CCCCC3)C2)cc1 (centres undefined)	/	/	/	/	/	5.3µM*
CCn1ccnc1CN(C)C(=O)C1CCC(=O)N(CCc2cccc(F)c2)C1 (centres undefined)	22	2	i	-1	3	/
